Reference: the EternaBench riboswitch data

Tested on: MS2 coat protein
Test: apparent Kd, MS2 coat protein; higher = weaker binding; RNA-MaP array
Method in brief: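 RNA designs were transcribed from sequenced DNA templates on an Illumina sequencing chip and then incubated at room temperature with fluorescently labeled MS2 coat protein at 1.5 nM to 3 μM, with or without input ligand, in Tris-HCl pH 7.5 buffer containing KCl, MgCl2, BSA, DTT, tRNA and Tween20. Incubation lasted 0.8–1.5 h at the lowest protein concentrations and 10–20 min at the highest. Apparent Kd is the median of binding-curve fits made for each cluster. Designs measured on fewer than 10 clusters were excluded.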

[1] = designed as: ON switch for flavin mononucleotide, no ligand
[2] = ligand present: flavin mononucleotide, designed as: ON switch for flavin mononucleotide
[3] = designed as: OFF switch for flavin mononucleotide, no ligand
[4] = ligand present: flavin mononucleotide, designed as: OFF switch for flavin mononucleotide
[5] = designed as: OFF switch for tryptophan, no ligand
[6] = ligand present: tryptophan, designed as: OFF switch for tryptophan
[7] = designed as: ON switch for theophylline, no ligand
[8] = ligand present: theophylline, designed as: ON switch for theophylline

Sequence | apparent Kd [1] [µM] | apparent Kd [2] [µM] | apparent Kd [3] [µM] | apparent Kd [4] [µM] | further results
CAGGCUUUCAAGAAGGACCUGGUAACAUCAGUGGUAGGAUAUUGGUUAAGCUUGGCUUGACAUGAGGAUCACCCAUGUGGCGUA | 0.0474 | 0.0115 | – | – | –
ACAUGAGGAUCACCCAUGUGCCUCGAUAGGUAACUGAGACCCAGAAGGCCAGCGCGUUGCGCCUUGGAGGAUAUGGCAAACAAG | 0.0345 | 0.0197 | – | – | –
UUAACAUGAGGAUCACCCAUGUGAAGCCGGCGAUGAAUAGUACAGGAUAUCGAAUACCGCCUAGACGAGAAGGGUAUCAAUCGG | 0.0142 | 0.0127 | – | – | –
UCCACACGUCAGAAGGAUGUAUCUACAAUUUUCAUAGGAUAUGACCAUGGAGAUGAUUCCACAUGAGGAUCACCCAUGUCUGCU | – | – | 0.288 | 0.239 | –
UAAAUCGAAGGAUAUACAUGUACAAGUAUCCGUCAAAGAGCACAUGAGGAUCACCCAUGUAGAAGGUCGACUAA | – | – | 0.0192 | 0.0576 | –
AAAACAUGAGGAUCACCCAUGUCCAAAUAAAUACACGGAACUAGAAGGGAAAAUCGAAAUUAAUAUCAGGAUAUAGGCAAAGCA | 0.053 | 0.0422 | – | – | –
CCUCACGAAAUCGAUGAAAGCAUGUGGCACCGAGGACCGGUACGGCCGCCACUCGCAUCCACACAUGAGGAUCACCCAUGUAAGA | – | – | – | – | apparent Kd [5]: 0.0393 µM; apparent Kd [6]: 0.0516 µM
AAAUUACGUAAGAAGGCCAUAGGAACUGAAGCAAGCUCGACGACACAUGAGGAUCACCCAUGUCUGGAGGAUAUUAUGAUAUCU | 0.0103 | 0.00964 | – | – | –
GACUAACAUGAGGAUCACCCAUGUGAAGAUACCAGUAAUUUCACCUACCCUUGGCAGCUUUUUUUGAACGGCCUGAAUGCCUUGU | – | – | – | – | apparent Kd [7]: 0.0113 µM; apparent Kd [8]: 0.0171 µM
CUGUUUACAUGAGCCCGUCAUAUAUACGAUACCAGUUAAAGAUGAAACCCUUGGCAGCGUAGGACAUGAGGAUCACCCAUGUGCC | – | – | – | – | apparent Kd (designed as: OFF switch for theophylline, no ligand): 0.0186 µM; apparent Kd (ligand present: theophylline, designed as: OFF switch for theophylline): 0.0331 µM
AAUUGGAUCACAUGAGGAUCACCCAUGUCGGAAACUUUACUCAGAAGGAUGUGUACUUUUUCCACAUAGGAUAUGAGUACGACA | – | – | 0.0694 | 0.0746 | –
UCACUCCUGAUGGAUACCAGUUACUAACGCAACAUGAGGAUCACCCAUGUGAACACUCAGAACCCUUGGCAGCCAGGAGAACGAA | – | – | – | – | apparent Kd [7]: 0.0482 µM; apparent Kd [8]: 0.0255 µM
AAGCGUAGCUAGGAUAUGUAAUGACGGCUUUGAACAGAAGGAGCUACAUGAGGAUCACCCAUGUGUCCGACACA | – | – | 0.0159 | 0.125 | –
UCACAGUCCCAGAAGGCCUUGUCAGAUUCAUAAGGAGGAUAUGGAUUACAUGAGGAUCACCCAUGUGAAUACUUACAGAGCAAC | 0.0793 | 0.0154 | – | – | –
CUAACUCGUGUUAGGAUAUGGUAAGGGCUAGCCACCCAGAAGGAACAUGAGGAUCACCCAUGUCGACAGUCCCG | – | – | 0.0178 | 0.0491 | –
CCCAAAGACACAUGAGGAUCACCCAUGUUCCGCAAACAAUUGGAGGAUAUGAAGGAACGCAGCAAACAGAAGGCCAUAAAUAGC | 0.0168 | 0.00967 | – | – | –
UAGUACCAAGUGAGGAUAUCUAAAGUCUAUGAAAGAGAGAAGGCACAUGAGGAUCACCCAUGUAACUAGGUGGG | – | – | 0.152 | 0.162 | –
GUCGAAUCCUGAGGAUAUUCAGUGAUGGCUCAGACAUGAGGAUCACCCAUGUUACUCAGUGAGCGGAAGAAGGCAGCCUUCGGG | 0.163 | 0.131 | – | – | –
GACAGUUUAUAGGAUAUCGACUCGACUGGGCAUCGAGAAGGAUAAACAUGAGGAUCACCCAUGUGUGGUAGGAA | – | – | 0.0392 | 0.125 | –
CUAUCACAUGAGGAUCACCCAUGUAUGAUAAUCAUAGGAUAUAGUGCCAGCCAUAAUUUACUAGAAGGAUGUUUCU | 0.0117 | 0.0101 | – | – | –
GUUACCAUGUCGGCCGCCACUAACAAGGUUAUGGCAAGUCUACACGACAUGAGGAUCACCCAUGUUAGGACCGGGACCCAUACCC | – | – | – | – | apparent Kd [5]: 0.0134 µM; apparent Kd [6]: 0.014 µM

Sequence | apparent Kd [1] [µM] | apparent Kd [2] [µM] | apparent Kd [3] [µM] | apparent Kd [4] [µM] | further results
AGCAUGGUUGGAGGAUAUUCCGCCGUAGUGCUGAAUCCCGGACAUGAGGAUCACCCAUGUGAGCGGAAGAAGGCCAAGUUGUCC | – | – | 0.0155 | 0.0632 | –
AUAAAAGCCACAUGAGGAUCACCCAUGUAGCAGGAAGCCAGCAAGGAUAUCGCAACAGGAGGGAUCGAGAAGGAGCGUAACUAA | 0.0237 | 0.0182 | – | – | –
GGGACCGCAGCGUCAUACAUGAGGAUCACCCAUGUUUUACUAAGAAGGAUUAGGAAAGUAAGCUAAUAGGAUAUUACAAGGACA | – | – | 0.0224 | 0.0156 | –
UUGUGGGCGCUUCAGGAUAUCGCAAAAGAAACAUGAGGAUCACCCAUGUGGCCGAAGCAACUGGGCGAGAAGGGAAAGGCCCGAAG | 0.0173 | 0.0141 | – | – | –
GUAUGGCUCGAGGAUAUGUACGUAGGAGACUAGACAGAAGGCGAUACAUGAGGAUCACCCAUGUCCUAUUAACC | – | – | 0.188 | 0.129 | –
AUCUAACAUGAGGAUCACCCAUGUCAGGAUAUUGCAGCCGUAGUAGGUCUAGUUUGUGCAAGAAGGGACAUCUC | – | – | 0.00955 | 0.0225 | –
CGCGUGUUCGAGGAUAUGGAACUGAUAUUAGACCCAGAAGGCGAGACAUGAGGAUCACCCAUGUGAGGACUAAC | – | – | 0.0186 | 0.0538 | –
CGAUAUGAGGUCGAUACCAGCAGCUUCAAGCACAUGAGGAUCACCCAUGUCCAUUUUACUUGCCCUUGGCAGCGACUUUGGAAAC | – | – | – | – | apparent Kd [7]: 0.0394 µM; apparent Kd [8]: 0.0138 µM
AUAUGCGAUUGAGGAUAUAGGGAGAGGCUAACUCUAGAAGGCAAUGUAUGGAAUAGCUUACACAUGAGGAUCACCCAUGUUGCU | 0.00973 | 0.00727 | – | – | –
UAGAUAAGAAUCAAGGAUAUGAAAAGGCACACAUGAGGAUCACCCAUGUCAAGCACAAAAUGACGUCAGAAGGUGAUAAGCAGCAA | 0.0576 | 0.035 | – | – | –
ACGUAGGGCUAGAAGGCUCUAACAAGGUGCCCAUAAAAUAACAUGAGGAUCACCCAUGUUAGUAGAGAGGAUAUAGACUCAUGU | – | – | 0.0185 | 0.0193 | –
AGUUAGCCUGAUGAGGAUAUACACGCCCGGACAUGAGGAUCACCCAUGUUAACAAGUUAGCUAUUGUAGAAGGCAUCGAGGUGAUG | 0.0448 | 0.0335 | – | – | –
GUACACUCCACAGGAUAUGGUGUAGACCCUACGCCAGAAGGGUGCGUGGGUACAUGAGGAUCACCCAUGUUAAGUUUACAUACG | – | – | 0.0129 | 0.0155 | –
AAAUGUGUAUAGGAUAUCUUGACCCACGCAUUCAGAGAAGGAUACACAUGAGGAUCACCCAUGUUGAGACGGAA | – | – | 0.0155 | 0.0439 | –
AGUGGGUGUUAUGAUACCAGCGUAAUACACAACAUGAGGAUCACCCAUGUGGAGCCUCGCCGCCCUUGGCAGCAUUGGGCCCGCA | – | – | – | – | apparent Kd [7]: 0.212 µM; apparent Kd [8]: 0.344 µM
AAUGUAUGUUAGGAUAUGGCCACGGCGAGGGACCCAGAAGGAACCACAUGAGGAUCACCCAUGUAAAAUAUGGA | – | – | 0.0203 | 0.0164 | –
AGAUCCGGCGUGAGGAUAUAGCAAGCAACUAACGACUAGAAGGCACAUGAGGAUCACCCAUGUCUGUUACACUA | – | – | 0.0121 | 0.0367 | –
CGCAGACAUGAGGAUCACCCAUGUACCAUGAACAGGAAUACAAGAAGGGCAAACUUUAGAUUGAUGCAGGAUAUUGUCACGAGA | 0.0258 | 0.014 | – | – | –
GCUCUCCAAGGAUAUUAGGUGUGUUACAUGAGGAUCACCCAUGUUUUCCAAUGAAUCGUCUAAGAAGGUGGCUAUU | – | – | 0.0143 | 0.0129 | –
AUGCAUCUAGGAUAUGCGGUGAUUUACAUGAGGAUCACCCAUGUAGACCACCGGUCUAGAGCAGAAGGAGAUGUGG | – | – | 0.00517 | 0.00554 | –
